Screening results deposited in PubChem BioAssay by Johns Hopkins Ion Channel Center.
MrgX1 allo act: positive allosteric modulators of MrgX1, primary screen, HEK293 cells, Fluo-4 calcium flux; Mas-related G-protein coupled receptor member X1 (Homo sapiens), Q96LB2; FDSS; hits give high values; B-score at 10 µM; 0.63% of 310,000 active; AID 588675, 2011;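 active = plate-corrected calcium response at least 3 library SD above typical, normal starting fluorescence, not activating the receptor alone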;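 also: compound read alongside a low EC10 to EC30 dose of BAM8-22 agonist; peak minus trough fluorescence over baseline measured at the second addition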
Target sequence (Q96LB2 whole entry, looked up): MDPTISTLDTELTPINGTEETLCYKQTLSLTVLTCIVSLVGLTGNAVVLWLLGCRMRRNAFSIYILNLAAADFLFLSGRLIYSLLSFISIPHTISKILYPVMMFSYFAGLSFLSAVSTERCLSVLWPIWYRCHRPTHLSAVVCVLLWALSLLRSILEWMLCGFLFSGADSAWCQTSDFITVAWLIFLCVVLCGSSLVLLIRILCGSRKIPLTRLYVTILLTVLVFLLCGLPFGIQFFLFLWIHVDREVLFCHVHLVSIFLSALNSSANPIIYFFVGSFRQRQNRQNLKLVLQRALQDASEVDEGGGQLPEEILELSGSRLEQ
MrgX1 antagonist: antagonists of human MrgX1 receptor, primary screen, HEK293 cells, Fluo-4 calcium flux; BAM8-22 antagonism; hits give low values; 1.3% of 310,000 active; B-score at 10 µM; AID 588676, 2011;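 active = calcium-response B-score plate-corrected more than 3 library SD below zero, starting fluorescence within 5 deviations, no agonist response on first addition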;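 also: peak minus trough fluorescence over baseline after final BAM8-22 challenge near maximal dose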
RGS4 pot: RGS4 potentiators or activators, primary screen, cell-based, HEK293 M3R inducible RGS4, calcium flux. 0.92% of 310,000 active. B-score at 10 µM. carbachol calcium flux Fluo4; hits give low values. AID 463111, 2010;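 active = B-score of the integrated calcium signal more than 4 SD below the library mean, with starting fluorescence not abnormally high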;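 also: negative B-score means reduced calcium response which marks RGS4 activation or potentiation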
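Also added: carbachol at ECmax as muscarinic agonist stimulus; Assay system: HEK293 cells with stable M3R and inducible RGS4; Timing: overnight RGS4 induction, 30 min dye load 37 °C, 20 min compound RT; Measured by: Fluo4-AM (2 µM) calcium-flux fluorescence, kinetic read.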
MrgX1 ag: agonists of human MrgX1 receptor, primary screen, HEK293 cells, Fluo-4 calcium flux; Fluo-4 calcium fluorescence, agonist mode; hits give high values; B-score at 10 µM; 0.44% of 310,000 active; AID 588627, 2011; Mas-related G-protein coupled receptor member X1 (Homo sapiens), Q96LB2;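 active = calcium response B-score plate-corrected fluorescence ratio at least 3 library SD, with starting fluorescence B-score inside 5 SD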
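System: HEK293 cells stably expressing human MrgX1 receptor; Dosing: test compound in the initial addition of three; Schedule: overnight plating, then 30 min 37 °C plus 30 min room-temperature dye loading; Detection: kinetic calcium dye fluorescence, Fluo-4 NW; Controls: per-plate positive and negative controls for Z′ factor.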
RGS4 block: RGS4 inhibitors, primary screen, cell-based, HEK293 M3R inducible RGS4, calcium flux; Regulator of G-protein signaling 4 (Homo sapiens), P49798; Fluo-4 calcium flux; hits give high values; triggered by carbachol at its EC20; B-score at 10 µM; 0.45% of 310,000 active; AID 463165, 2010;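 active = B-score, a plate-corrected calcium signal, over three deviations above library mean, with baseline fluorescence within five deviations of library mean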;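 also: RGS4 expression induced by doxycycline in cells with stable M3 receptor; B-score is computed from the integrated fluorescence ratio over baseline after carbachol; higher B-score means a larger calcium signal and so more RGS4 inhibition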
Target sequence (P49798 whole entry, looked up): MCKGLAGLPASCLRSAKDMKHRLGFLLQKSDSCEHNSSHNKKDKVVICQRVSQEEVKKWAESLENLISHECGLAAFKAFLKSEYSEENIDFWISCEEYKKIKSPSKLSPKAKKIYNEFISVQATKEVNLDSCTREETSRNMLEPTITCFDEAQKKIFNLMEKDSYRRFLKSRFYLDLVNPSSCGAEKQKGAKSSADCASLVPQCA
The depositor's hits bear a star; i = inactive; . = no result given; ! = a repeat was not active. This is a sample that favours compounds with a hit; in the whole collection about 3.5% have one here.

SMILES | MrgX1 allo act | MrgX1 antagonist | RGS4 pot | MrgX1 ag | RGS4 block
Cc1ccc(C(=O)Oc2ccccc2N2C(=O)C3CCCCC3C2=O)cc1 (centres undefined) | i | i | i | i | i
CC(C)OC(=O)c1cc(NC(=S)Nc2ccc([N+](=O)[O-])cc2)cc(C(=O)OC(C)C)c1 | i | -6.7* | i | i | i
CN(C)S(=O)(=O)c1cccc(C(=O)OCC(=O)Nc2sccc2C(N)=O)c1 | i | -5* | i | i | i
CC(C)NC(=O)c1sc(=S)n2c1[nH]c(=O)c1ccc(C(=O)NCCc3ccc(Cl)cc3)cc12 | i | -5.9* | -8.2* | i | i
O=C(CSc1nnc(SCc2ccc(Cl)cc2)s1)N/N=C/c1c(Cl)cccc1Cl | i | i | i | i | i
C=CCn1c(SCc2csc(-c3ccc(C)cc3)n2)nnc1-c1ccccc1OC | i | -6* | i | i | i
CC(C)(C)NC(=O)C(c1ccncc1)N(C(=O)Cn1nnc(-c2ccc(F)cc2)n1)c1ccc(F)cc1 (centres undefined) | i | -5.6* | i | i | i
c1cncc(CNc2nc(-c3cccnc3)nc3ccccc23)c1 | i | i | i | i | i
COc1ccc(NC(=O)COC(=O)c2ccc(OCc3ccccc3Cl)c(OC)c2)c(OC)c1 | i | -6* | i | i | i
CCOCCCNC(=O)CSc1nnc(-c2ccc(S(=O)(=O)N3CCCC3)cc2)n1C | i | i | i | i | i
Cc1ccc(C2C3CN(C(C)C)CC=C3C(C#N)=C(N)C2(C#N)C#N)cc1 (centres undefined) | i | i | -7.1* | i | i
Cc1nn(-c2ccccc2)nc1CNC(=O)c1ncoc1-c1ccccc1 | i | i | -7.4* | i | i
Cc1ccccc1C(=O)NNC(=O)C1CCN(c2ncccn2)CC1 | i | i | i | i | i
CCOC(=O)CCc1c(C(=O)OCC)[nH]c(CC)c1C(=O)OCc1ccccc1 | i | i | -7.5* | i | i
CC1CCN(CC(=O)Nc2ccccc2Sc2ccccc2)CC1 | i | i | -7.4* | i | i
CSc1ccc2c(c1)C(N1CCN(C)CC1)Cc1ccccc1S2 (centres undefined) | i | i | -7.4*! | i | i
CCOc1cc(N2CCOCC2)c(OCC)cc1NC(=O)COC(=O)COc1cc(C)cc(C)c1 | i | i | i | i | i
Cn1c(=O)[nH]c(=O)c2c1nc(N1CCOCC1)n2CCCSc1ncccn1 | i | i | i | i | i
O=C(/C=C/c1ccccc1)Nc1ccc2c(c1)OCCO2 | i | -4.6* | i | i | i
CC(C)c1ccccc1NC(=O)COC(=O)c1c2c(nc3ccccc13)CCN(Cc1ccccc1)C2 | i | i | -8.1* | i | i
O=C1NN(c2ccccc2)C(=O)/C1=C/c1coc2ccccc2c1=O | i | i | i | i | i
CC(C)CNC(=O)c1cccc(NC(=O)CSc2ccccc2)c1 | i | i | i | i | i
Cc1nc2ccccc2c(-c2ccccc2)c1CC(=O)O | i | i | i | i | i
COC(=O)CN(c1nc(C)c(Br)c(OC)n1)S(=O)(=O)c1ccccc1 | i | i | i | i | i
O=C(Nc1ccc(N2CCOCC2)cc1)C1(c2ccc(Cl)cc2)CCC1 | i | i | i | i | i
SMILES | MrgX1 allo act | MrgX1 antagonist | RGS4 pot | MrgX1 ag | RGS4 block
COc1ccc(/C=C2\Oc3cc(OCC(N)=O)ccc3C2=O)cc1OC | i | -5.4* | -8.2* | i | i
Cc1ccc(C(C)(O)CS(=O)(=O)Cc2ccccc2)cc1 (centres undefined) | i | i | i | i | i
COc1ccc(CC(=O)Nc2cccc(-c3nnc(-c4ccc(C)cc4)o3)c2)cc1OC | i | i | -10* | i | i
O=[N+]([O-])c1ccc(S(=O)(=O)N2CCN(C3CCN(Cc4ccccc4)CC3)CC2)cc1 | i | i | -7.5* | i | i
Cc1ccc2oc(-c3cccc(NC(=S)NC(=O)c4cccs4)c3)nc2c1 | i | i | i | i | i
COc1ccccc1NC(=O)c1ccccc1C(=O)Nc1ccccc1OC | i | i | i | i | i
O=C(Nc1ccccc1N1CCN(c2ccccc2)CC1)c1ccccc1 | i | i | i | i | i
CCC(C)C(NC(=O)OC(C)(C)C)C(=O)NC(Cc1ccccc1)C(=O)OC (centres undefined) | 7.3* | i | i | i | i
COc1ccc(CCNC(=O)c2c(O)c3ccccc3[nH]c2=O)cc1 | i | i | i | i | i
Cc1ccc(C2Cc3cc(O)c(O)cc3CN2)cc1 (centres undefined) | i | i | i | i | i
O=C1c2cccc3cc([N+](=O)[O-])cc(c23)C(=O)N1CCN1CCCC1 | . | . | i | . | i
CC(=O)c1ccc(NC(=S)NC(NC(=O)c2ccco2)C(Cl)(Cl)Cl)cc1 (centres undefined) | 7.6* | i | i | i | i
COc1ccc(OC)c(CCNC(=O)c2ccc3c(c2)N(Cc2ccc(F)cc2)CCS3)c1 | i | i | i | i | i
CN1c2cccc3cccc(c23)N(C)C1c1cccs1 | i | i | i | i | i
O=C(CS(=O)(=O)c1c[nH]c2ccccc12)Nc1ccc(F)cc1 | i | i | i | i | i
CC(=O)Nc1cccc(C(=O)OCc2ccc(C(=O)Oc3ccc(Cl)cc3)cc2)c1 | i | i | i | i | i
CCc1nc(Nc2ccccc2F)c2oc3ccccc3c2n1 | 8.4* | i | i | i | i
CS(=O)(=O)N1CCN(c2ccc(NC(=S)NC(=O)c3ccc4c(c3)OCO4)cc2)CC1 | i | i | i | i | i
COC(=O)c1ccc(C(=O)OC)c(NC(=S)N2CCC(C(N)=O)CC2)c1 | i | i | i | i | i
CCCC(=O)Nc1ccc(-c2csc(N/N=C\c3ccncc3)n2)cc1 | i | -5.4* | -7.2* | i | i
O=C1/C(=C/c2ccc(O)cc2)SC(=S)N1Cc1cccnc1 | i | i | i | i | i
CC(=O)Nc1sc(/C(C#N)=C/c2ccc(Cl)c(Cl)c2)nc1-c1ccc(C)cc1 | . | . | -8.9* | . | i
